Experimental data: ChEMBL document CHEMBL1250506, “Synthesis of novel sulfanilamide-derived 1,2,3-triazoles and their evaluation for antibacterial and antifungal activities” (2010)
In brackets after ≈: the same amount, converted by molar mass.

Assays:
Assay type in all cases: functional
Candida = assay: Antifungal activity against Candida mycoderma by twofold serial dilution technique
Method in brief: (§1)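 Two-fold serial dilution MIC in 96-well microtest plates. Test compounds from DMSO stocks, with fluconazole as reference. MIC read as the first well showing about 80% growth reduction versus the drug-free well.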

Staphylococcus aureus [1] = assay: Antibacterial activity against Staphylococcus aureus ATCC 25923 by twofold serial dilution technique
Staphylococcus aureus [2] = assay: Antibacterial activity against methicillin-resistant Staphylococcus aureus N315 by twofold serial dilution technique
Method in brief: (§2)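 MIC by two-fold broth dilution in 96-well plates following NCCLS. Compounds were dissolved in DMSO as stock, then diluted in Mueller-Hinton broth to 512 down to 0.5. Inoculum was bacterial suspension adjusted with sterile saline to 1 ×10⁵ CFU. Plates were incubated 37 °C for 24 h, with a DMSO-supplemented medium control at matching dilutions. Chloramphenicol was the reference.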

Candida albicans = assay: Antifungal activity against Candida albicans ATCC 76615 by twofold serial dilution technique; method in brief: as §1
Escherichia coli = assay: Antibacterial activity against Escherichia coli JM 109 by twofold serial dilution technique
[3] = Antibacterial activity against Eberthella typhosa by twofold serial dilution technique
Bacillus subtilis = assay: Antibacterial activity against Bacillus subtilis ATCC 6633 by twofold serial dilution technique
Shigella dysenteriae = assay: Antibacterial activity against Shigella dysenteriae by twofold serial dilution technique; method in brief: as §2
Pseudomonas aeruginosa = assay: Antibacterial activity against Pseudomonas aeruginosa by twofold serial dilution technique

Structure (SMILES) | MIC (Candida) | MIC (Staphylococcus aureus [1]) | MIC (Staphylococcus aureus [2]) | MIC (Candida albicans) | MIC (Escherichia coli) | MIC [3] | MIC (Bacillus subtilis) | MIC (Shigella dysenteriae) | MIC (Pseudomonas aeruginosa)
CCCCCCCCCCCCn1cc(CNS(=O)(=O)c2ccc(N)cc2)nn1 | 256 µg/mL (≈ 607 µM) | 128 µg/mL (≈ 304 µM) | 128 µg/mL (≈ 304 µM) | 512 µg/mL (≈ 1210 µM) | 64 µg/mL (≈ 152 µM) | 64 µg/mL (≈ 152 µM) | 128 µg/mL (≈ 304 µM) | 32 µg/mL (≈ 75.9 µM) | 32 µg/mL (≈ 75.9 µM)
CCCCCCCCCCCCCCCCn1cc(CNS(=O)(=O)c2ccc(N)cc2)nn1 | > 512 µg/mL | 256 µg/mL (≈ 536 µM) | 512 µg/mL (≈ 1070 µM) | > 512 µg/mL | 256 µg/mL (≈ 536 µM) | 128 µg/mL (≈ 268 µM) | 256 µg/mL (≈ 536 µM) | 128 µg/mL (≈ 268 µM) | 64 µg/mL (≈ 134 µM)
OC(Cn1cncn1)(Cn1cncn1)c1ccc(F)cc1F [FLUCONAZOLE] | 4 µg/mL (≈ 13.1 µM) |  |  | 0.5 µg/mL (≈ 1.63 µM) |  |  |  |  | 
Nc1ccc(S(=O)(=O)NCc2cn(Cc3ccc([N+](=O)[O-])cc3)nn2)cc1 | > 512 µg/mL | > 512 µg/mL | 256 µg/mL (≈ 659 µM) | > 512 µg/mL | > 512 µg/mL | > 512 µg/mL | 256 µg/mL (≈ 659 µM) | > 512 µg/mL | > 512 µg/mL
CCCCCCn1cc(CNS(=O)(=O)c2ccc(N)cc2)nn1 | > 512 µg/mL | 512 µg/mL (≈ 1520 µM) | 512 µg/mL (≈ 1520 µM) | > 512 µg/mL | > 512 µg/mL | > 512 µg/mL | 256 µg/mL (≈ 759 µM) | 256 µg/mL (≈ 759 µM) | 256 µg/mL (≈ 759 µM)
C#CCNS(=O)(=O)c1ccc(N)cc1 | > 512 µg/mL | > 512 µg/mL | > 512 µg/mL | > 512 µg/mL | > 512 µg/mL | > 512 µg/mL | > 512 µg/mL | > 512 µg/mL | > 512 µg/mL
Cc1cccc(Cn2cc(CNS(=O)(=O)c3ccc(N)cc3)nn2)c1 | > 512 µg/mL | > 512 µg/mL | > 512 µg/mL | > 512 µg/mL | > 512 µg/mL | 512 µg/mL (≈ 1430 µM) | 512 µg/mL (≈ 1430 µM) | > 512 µg/mL | > 512 µg/mL
Nc1ccc(S(=O)(=O)NCc2cn(Cc3cccc(Cl)c3)nn2)cc1 | > 512 µg/mL | 512 µg/mL (≈ 1360 µM) | 256 µg/mL (≈ 678 µM) | > 512 µg/mL | > 512 µg/mL | 256 µg/mL (≈ 678 µM) | > 512 µg/mL | > 512 µg/mL | 512 µg/mL (≈ 1360 µM)
Nc1ccc(S(=O)(=O)NCc2cn(Cc3ccc(F)cc3F)nn2)cc1 | 512 µg/mL (≈ 1350 µM) | 64 µg/mL (≈ 169 µM) | 128 µg/mL (≈ 337 µM) | 256 µg/mL (≈ 675 µM) | 128 µg/mL (≈ 337 µM) | 128 µg/mL (≈ 337 µM) | 128 µg/mL (≈ 337 µM) | 16 µg/mL (≈ 42.2 µM) | 16 µg/mL (≈ 42.2 µM)
O=C(N[C@H](CO)[C@H](O)c1ccc([N+](=O)[O-])cc1)C(Cl)Cl [CHLORAMPHENICOL] |  | 4 µg/mL (≈ 12.4 µM) | 2 µg/mL (≈ 6.19 µM) |  | 4 µg/mL (≈ 12.4 µM) | 2 µg/mL (≈ 6.19 µM) | 2 µg/mL (≈ 6.19 µM) | 4 µg/mL (≈ 12.4 µM) | 8 µg/mL (≈ 24.8 µM)
CCCCCCCCCCn1cc(CNS(=O)(=O)c2ccc(N)cc2)nn1 | > 512 µg/mL | 256 µg/mL (≈ 650 µM) | 512 µg/mL (≈ 1300 µM) | > 512 µg/mL | 512 µg/mL (≈ 1300 µM) | 128 µg/mL (≈ 325 µM) | 64 µg/mL (≈ 163 µM) | 128 µg/mL (≈ 325 µM) | 64 µg/mL (≈ 163 µM)
Nc1ccc(S(=O)(=O)NCc2cn(Cc3ccc(Cl)cc3Cl)nn2)cc1 | 512 µg/mL (≈ 1240 µM) | 64 µg/mL (≈ 155 µM) | 128 µg/mL (≈ 310 µM) | 512 µg/mL (≈ 1240 µM) | 128 µg/mL (≈ 310 µM) | 128 µg/mL (≈ 310 µM) | 128 µg/mL (≈ 310 µM) | 32 µg/mL (≈ 77.6 µM) | 64 µg/mL (≈ 155 µM)
Nc1ccc(S(=O)(=O)NCc2cn(Cc3ccccc3)nn2)cc1 | > 512 µg/mL | 512 µg/mL (≈ 1490 µM) | 256 µg/mL (≈ 745 µM) | > 512 µg/mL | > 512 µg/mL | 512 µg/mL (≈ 1490 µM) | > 512 µg/mL | 512 µg/mL (≈ 1490 µM) | 512 µg/mL (≈ 1490 µM)
CCCCCn1cc(CNS(=O)(=O)c2ccc(N)cc2)nn1 | > 512 µg/mL | > 512 µg/mL | > 512 µg/mL | > 512 µg/mL | > 512 µg/mL | 512 µg/mL (≈ 1580 µM) | > 512 µg/mL | 512 µg/mL (≈ 1580 µM) | 512 µg/mL (≈ 1580 µM)
CCCCCCCCn1cc(CNS(=O)(=O)c2ccc(N)cc2)nn1 | 512 µg/mL (≈ 1400 µM) | > 512 µg/mL | 512 µg/mL (≈ 1400 µM) | > 512 µg/mL | 512 µg/mL (≈ 1400 µM) | 256 µg/mL (≈ 700 µM) | 256 µg/mL (≈ 700 µM) | 256 µg/mL (≈ 700 µM) | 128 µg/mL (≈ 350 µM)
Nc1ccc(S(=O)(=O)NCc2cn(Cc3ccc(Cl)cc3)nn2)cc1 | > 512 µg/mL | 512 µg/mL (≈ 1360 µM) | > 512 µg/mL | > 512 µg/mL | > 512 µg/mL | 512 µg/mL (≈ 1360 µM) | > 512 µg/mL | > 512 µg/mL | > 512 µg/mL
Nc1ccc(S(=O)(=O)NCc2cn(Cc3ccccc3Cl)nn2)cc1 | > 512 µg/mL | > 512 µg/mL | > 512 µg/mL | > 512 µg/mL | > 512 µg/mL | > 512 µg/mL | > 512 µg/mL | 512 µg/mL (≈ 1360 µM) | 512 µg/mL (≈ 1360 µM)
Nc1ccc(S(=O)(=O)NCc2cn(Cc3ccc(F)cc3)nn2)cc1 | > 512 µg/mL | 128 µg/mL (≈ 354 µM) | > 512 µg/mL | > 512 µg/mL | 256 µg/mL (≈ 708 µM) | 256 µg/mL (≈ 708 µM) | > 512 µg/mL | 128 µg/mL (≈ 354 µM) | 128 µg/mL (≈ 354 µM)
